SENP6 inh: inhibitors of human SENP6 protease; Recombinant SENP6 catalytic domain, aminoluciferin luminescence; inhibition, % at 10 µM; 330,000 tested, 1.8% active;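 active means inhibition above about 50% at the single tested dose, limit read from the data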;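 further: plate controls were DMSO wells with enzyme for no effect and DMSO wells lacking enzyme for full effect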
SENP8 block-1: inhibitors of human SENP8 protease. Q96LD8. purified SENP8, Z-RLRGG-aminoluciferin cleavage, luminescence. inhibition, % at 10 µM. 330,000 tested, 1.2% active. AID 2540; in the data active means inhibition above about 50%
CendR NRP1 mod: alters CendR peptide binding to human NRP-1. FAM-RPARPAR peptide binding to NRP-1, fluorescence polarization. inhibition, % at 25 µM. 360,000 tested, 0.85% active. AID 602438;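 active means inhibition or corrected inhibition above about 18%, plus a signal ratio from 0.5 to 1.5, limit read from the data, passing the limit was not always enough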
SENP7 inh: blocks the human protease SENP7 | Q9BQF6 | recombinant SENP7, Z-RLRGG-aminoluciferin luminescence, 40 min | inhibition, % at 5 µM | 330,000 tested, 1.5% active;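 active means inhibition above about 50% at the single test dose, limit read from the data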;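 further: plate controls were DMSO with enzyme for no effect and no enzyme buffer wells for full effect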
Target sequence (Q9BQF6 706-1050 limits assumed): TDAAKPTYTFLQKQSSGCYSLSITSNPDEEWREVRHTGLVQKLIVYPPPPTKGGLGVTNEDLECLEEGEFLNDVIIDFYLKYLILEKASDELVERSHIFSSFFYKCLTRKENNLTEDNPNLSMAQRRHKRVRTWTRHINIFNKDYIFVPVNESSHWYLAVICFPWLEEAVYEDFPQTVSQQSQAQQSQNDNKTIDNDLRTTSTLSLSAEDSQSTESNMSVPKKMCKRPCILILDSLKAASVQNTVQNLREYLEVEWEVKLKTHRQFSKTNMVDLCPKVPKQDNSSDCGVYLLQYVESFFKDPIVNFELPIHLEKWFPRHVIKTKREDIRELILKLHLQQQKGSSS
SENP8 block-2: blocks human SENP8 cleavage of Nedd8 substrate. Q96LD8. recombinant SENP8, Nedd8 substrate fluorescence. inhibition, % at 20 µM. 360,000 tested, 0.64% active. AID 602440; in the data active means inhibition mostly above about 40%, no sharp cut-off; inactive means mostly below about 27%
SENP1 inh: blocks the human SENP1 SUMO protease catalytic domain; recombinant SENP1 catalytic domain, CyPet-SUMO1-YPet FRET cleavage; inhibition, % at 10 µM; Q9P0U3; 360,000 tested, 0.21% active;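 active means inhibition at least 30% at 10 µM, raw YFP signal under a set limit, fluorescence ratio 0.5 to 1.5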;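 further: 0% = enzyme with DMSO and 100% = no enzyme wells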
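Test system: recombinant human SENP1 catalytic domain, His6-tagged / Medium: pH 8 Tris buffer with EDTA, NaCl, BME, BSA, NP40, catalase / Also added: SUMO1 FRET substrate flanked by Cypet and Ypet, 25 nM / Times: 50 min reaction at room temperature / Signal: FRET, CFP and YFP emission / Control set: no-enzyme low control and enzyme-plus-DMSO high control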
SENP8 conf-1: confirmation of human SENP8 protease inhibitors; Recombinant SENP8, Z-RLRGG-aminoluciferin luminescence, 60 min; inhibition, % at 12.5 µM; 6,200 tested, 40% active; AID 488912; shares compounds with SENP7 inh;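 active means mean inhibition across replicates above about 50%, limit read from the data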
SENP6 confirm: human SENP6 inhibition, confirmed. shares compounds with SENP7 inh. recombinant SENP6, Z-RLRGG-aminoluciferin luminescence. inhibition, % at 12.5 µM. 6,200 tested, 58% active. AID 488915
SENP7 confirm: human SENP7 inhibition, confirmed; shares compounds with SENP7 inh; recombinant SENP7, Z-RLRGG-aminoluciferin luminescence, 40 min; AID 488917; inhibition, % at 12.5 µM; 6,200 tested, 69% active
Casp3 select: caspase-3 inhibition (SENP selectivity assay); inhibition, % at 12.5 µM; 6,200 tested, 60% active; purified caspase-3, Z-DEVD-aminoluciferin luminescence, 60 min; shares compounds with SENP7 inh;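 active means mean inhibition above about 50%, limit read from the data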;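 further: plate controls were enzyme with DMSO for no effect and wells without caspase-3 for full effect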
Target sequence (P42574 28-227 limits assumed): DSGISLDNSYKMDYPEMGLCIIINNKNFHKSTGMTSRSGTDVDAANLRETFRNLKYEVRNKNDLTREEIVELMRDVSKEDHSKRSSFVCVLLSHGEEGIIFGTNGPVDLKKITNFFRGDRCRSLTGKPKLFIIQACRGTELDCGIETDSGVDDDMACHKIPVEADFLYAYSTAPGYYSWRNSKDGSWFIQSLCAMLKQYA
Luc interf: counter-screen for SENP inhibitors: luminescence interference; inhibition, % at 12.5 µM; AID 488919; 6,200 tested, 39% active; shares compounds with SENP7 inh; Pre-incubated SENP8/Z-RLRGG-aminoluciferin, luciferase luminescence interference;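 active means mean inhibition above about 50% when retested at one dose, limit read from the data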;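 further: plate controls were DMSO wells with completed reaction for no effect and substrate without enzyme for full effect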
SENP8 conf-2: confirmation of human SENP8 protease inhibitors. purified SENP8, Nedd8-AMC/pro-Nedd8 cleavage fluorescence, 30 min. inhibition, % at 25 µM. AID 624319. 1,400 tested, 15% active. shares compounds with SENP8 block-2; in the data active means inhibition mostly above about 39%, no sharp cut-off; inactive means mostly below about 34%
* hit, by the source's call; x = no result given. Rows were chosen to be rich in hits. Some 3.3% of all compounds tested hit in one or more screens of this group.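 How the source made its calls, unless noted: active means mean inhibition above about 50% in the one-dose retest (limit read from the data); inactive means the rest.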

SMILES	SENP6 inh	SENP8 block-1	CendR NRP1 mod	SENP7 inh	SENP8 block-2	SENP1 inh	SENP8 conf-1	SENP6 confirm	SENP7 confirm	Casp3 select	Luc interf	SENP8 conf-2
CCCCCCN1CCN(C2CN(Cc3cn(Cc4ccccc4)nn3)S(=O)(=O)C2)CC1 (configuration not stated)	x	x	3	x	14	1	x	x	x	x	x	x
Cc1ccc2cc(NC(=O)C3(C)CCN3C(C)C)ccc2n1 (configuration not stated)	x	x	4	x	-8	1	x	x	x	x	x	x
COc1ccc(C(N)c2nccc3cc(OC)c(OC)cc23)cc1OC (configuration not stated)	75*	49	-11	70*	-83	-43	-26	-13	-6	-9	-7	x
Nc1scc2c(C(=O)N/N=C/c3ccc(Cl)cc3)nn(-c3ccccc3)c(=O)c12	50*	25	1	9	69*	10	21	26	18	24	-3	86*
CC1CCc2cc(F)ccc2N1C(=O)c1cccs1 (configuration not stated)	-14	2	-12	-4	-2	-1	x	x	x	x	x	x
O=C1Cc2ccccc2C(=O)N1Cc1ccccc1	91*	94*	-2	79*	85*	-5	39	88*	64*	72*	-7	35
COc1cc(C(=O)c2nccc3cc(OC)c(OC)cc23)c([N+](=O)[O-])cc1OC	95*	84*	1	90*	106*	39*	26	56*	24	-1	-5	80*
COc1cccc(/C=N/Nc2ccc(S(=O)(=O)O)cc2)c1O	17	4	11	-10	-95	-1	x	x	x	x	x	x
Cc1c(NC(=O)c2cccs2)cccc1NC(=O)c1cccs1	-3	-4	16	14	-5	3	x	x	x	x	x	x
Cc1cc(C)cc(N=Cc2ccc([N+](=O)[O-])s2)c1	57*	29	-44	17	75*	-1	14	41	9	-4	-3	83*
CC1C(c2ccc3c(c2)OCO3)c2cc3c(cc2OC1N1CCOCC1)OCO3 (configuration not stated)	x	x	3	x	9	2	x	x	x	x	x	x
COCCN(Cc1ccccc1)C(=O)c1ccc(C(=O)c2ccccc2)cc1	-19	-14	1	-12	18	-1	x	x	x	x	x	x
COc1ccc(S(=O)(=O)NC(=O)C2(C)CCN2C(=O)CCC2CCCC2)cc1OC (configuration not stated)	x	x	-8	x	8	0	x	x	x	x	x	x
O=C(NCC1CC1)C1Cc2c(-c3ccc(Cl)cc3)ccnc2O1 (configuration not stated)	x	x	-6	x	22	0	x	x	x	x	x	x
CSCCC(NC(=O)c1ccccc1)C(=O)OCC(=O)NCc1ccco1 (configuration not stated)	8	5	6	1	22	0	x	x	x	x	x	x
C[C@]12CC[C@@H]3c4ccc(OC(=O)c5ccccc5)cc4CC[C@H]3[C@@H]1CC[C@@H]2O	6	6	14	5	1	3	x	x	x	x	x	x
O=C1Cc2ccccc2C(=O)N1c1cccc(Cl)c1	52*	10	2	18	71*	-3	9	33	22	14	3	41
Cc1cccc2cc(C(c3nnnn3CC3CCCO3)N3CCc4ccccc4C3)c(=O)[nH]c12 (configuration not stated)	67*	38	x	49	x	x	-1	27	6	9	3	x
O=C1c2c(-c3ccc(Br)cc3)noc2CCN1Cc1cn(-c2ccccc2)nn1	x	x	10	x	26	1	x	x	x	x	x	x
COc1ccc(NC(=O)CSc2nc3c(c(-c4cccs4)c2C#N)CN(C)CC3)cc1OC	68*	40	1	23	52*	46	-1	2	5	4	0	1
COc1cc2c(cc1OC)C(O)=CC(=O)C2=O	x	x	2	x	20	-9	x	x	x	x	x	x
CC(C)c1cc(Cn2c3ccccc3c(=O)n2C(C)Cn2cc(COc3ccccc3)nn2)on1 (configuration not stated)	x	x	3	x	-397	1	x	x	x	x	x	x
COc1ccc(NC(=O)C2(C)Cc3c(-c4ccc5c(c4)OCO5)ccnc3O2)cc1OC (configuration not stated)	x	x	-7	x	7	0	x	x	x	x	x	x
Cc1ccc(NC(=O)[C@@H]2O[C@H](CO)[C@@H](O)[C@H]2O)cc1C(F)(F)F	x	x	-12	x	10	1	x	x	x	x	x	x
O=[N+]([O-])c1ccccc1N/N=C/c1c[nH]c2ccccc12	82*	63*	2	79*	41*	4	31	44	96*	30	8	17
SMILES	SENP6 inh	SENP8 block-1	CendR NRP1 mod	SENP7 inh	SENP8 block-2	SENP1 inh	SENP8 conf-1	SENP6 confirm	SENP7 confirm	Casp3 select	Luc interf	SENP8 conf-2
CCc1ccc(C2CC3C(CN2S(=O)(=O)c2ccc(C)cc2)C(=O)CC(c2ccc(CC)cc2)N3S(=O)(=O)c2ccc(C)cc2)cc1 (configuration not stated)	x	x	16	x	22	4	x	x	x	x	x	x
COc1ccc2c(c1)Cc1sc(NC(C)=O)nc1-2	81*	73*	1	62*	67*	-2	-8	52*	76*	54*	29	66*
c1cn2cc(-c3ccc4c(c3)OCO4)nc2s1	73*	50*	-15	64*	14	1	59*	56*	85*	79*	72*	x
O=C1Cc2ccccc2C(=O)N1c1ccccc1	54*	17	-6	18	53*	-26	5	10	8	15	6	4
Cc1ccc(C(=O)N/N=C/c2ccc(-c3ccccc3[N+](=O)[O-])o2)cn1	65*	36	3	30	2	-12	-24	-8	-8	-5	-8	x
O=C(C[C@@H]1C/C=C\CC[C@@H](Cc2ccc(F)cc2)C(=O)OC[C@@H](Cc2ccccc2)NC1=O)NCCO	14	-4	4	9	13	0	x	x	x	x	x	x
COCc1nnc(NC(=O)c2sc3ccccc3c2Cl)s1	55*	46	-7	31	16	1	41	37	76*	61*	66*	x
Oc1cc(NCCN2CCOCC2)cc2cccnc12	74*	61*	29*	64*	64*	-5	40	76*	40	95*	4	91*
CC(=O)N1CCN(CC(=O)Nc2cc(S(=O)(=O)N3CCCCC3)ccc2C)CC1	-24	-12	-2	-5	24	2	x	x	x	x	x	x
c1ccc(-c2n[nH]c(-c3ccccn3)n2)cc1	61*	32	10	64*	41*	0	51*	51*	86*	83*	64*	11

Screening data: PubChem, Sanford-Burnham Center for Chemical Genomics
